High-throughput results from PubChem.
The list is not random: actives were taken first. Their share in the collection is about 1.5%.
VLA-4 inh – inhibition in a human VLA-4 binding assay; 0.2% of 330,000 active; VLA-4 expressing cells, ligand binding flow cytometry; P13612; AID 2557; inhibition, % (about 7 µM as worked out from the volumes in the protocol); in the data active = inhibition above about 50%
Target sequence (P13612 whole entry, looked up): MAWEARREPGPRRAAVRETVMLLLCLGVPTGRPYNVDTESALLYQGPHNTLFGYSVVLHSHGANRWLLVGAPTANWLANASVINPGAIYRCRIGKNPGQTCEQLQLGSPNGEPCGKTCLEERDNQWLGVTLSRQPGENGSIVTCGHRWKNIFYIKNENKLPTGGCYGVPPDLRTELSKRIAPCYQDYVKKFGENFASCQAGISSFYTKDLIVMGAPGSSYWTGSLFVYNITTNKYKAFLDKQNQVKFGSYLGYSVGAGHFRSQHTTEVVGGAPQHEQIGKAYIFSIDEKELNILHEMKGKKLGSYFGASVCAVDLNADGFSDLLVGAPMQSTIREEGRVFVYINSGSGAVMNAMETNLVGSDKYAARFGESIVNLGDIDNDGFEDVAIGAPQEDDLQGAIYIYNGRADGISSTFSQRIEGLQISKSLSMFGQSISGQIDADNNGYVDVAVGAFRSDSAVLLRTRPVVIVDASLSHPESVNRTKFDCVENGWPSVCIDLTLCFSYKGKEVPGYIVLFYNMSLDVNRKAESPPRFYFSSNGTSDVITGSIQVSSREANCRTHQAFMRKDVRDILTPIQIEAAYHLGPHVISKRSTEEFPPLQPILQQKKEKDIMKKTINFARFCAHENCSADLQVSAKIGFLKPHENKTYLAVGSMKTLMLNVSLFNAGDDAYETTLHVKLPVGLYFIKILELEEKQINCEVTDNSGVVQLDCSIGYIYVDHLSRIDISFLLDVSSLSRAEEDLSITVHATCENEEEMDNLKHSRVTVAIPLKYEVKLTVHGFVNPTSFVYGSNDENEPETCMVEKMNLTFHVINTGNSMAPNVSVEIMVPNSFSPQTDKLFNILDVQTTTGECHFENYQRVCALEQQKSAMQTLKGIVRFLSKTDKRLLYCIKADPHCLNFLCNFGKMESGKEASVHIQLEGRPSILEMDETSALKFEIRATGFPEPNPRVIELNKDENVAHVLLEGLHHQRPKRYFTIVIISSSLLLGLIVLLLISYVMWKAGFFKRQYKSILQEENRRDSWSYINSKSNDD
CHT PAM – allosterically activates the human high affinity choline transporter; B-score at 10 µM; 0.49% of 310,000 active; CHT-expressing cells, membrane potential dye, choline EC20; stronger effect = higher value; LV-AA mutant CHT in HEK293 cells;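 active = initial fluorescence not abnormally high and integrated response B-score, plate-corrected, over 3 SD above library mean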
CHT inh – human CHT choline transport inhibition; 0.86% of 310,000 active; Q9GZV3; CHT-expressing cells, membrane potential dye, choline response; stronger effect = lower value; B-score at 10 µM; AID 488975;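 active = B-score over 3 SD under the library average, and starting fluorescence ratio not unusually high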;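 also: choline stimulus applied at its EC90 after an EC20 pre-addition; B-score computed on integrated fluorescence ratio after choline addition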
T cell HTS – modulates CD8 T cell binding to vesicles; 2C CD8+ T cell-vesicle binding, flow cytometry; stronger effect = lower value; response (vesicle binding), % at 7 µM; 0.068% of 330,000 active;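 active = response, share of CD8 T cells binding vesicles, and their 90th percentile fluorescence all below set limits, cut at about 80% in these data, passing the limit was not always enough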;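 also: values below 100% mean blocked vesicle binding to the CD8+ T cells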
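Incubation: binding step 1.5 h, 37 °C, antibody labelling 20 min, ice; system: murine 2C transgenic CD8+ T lymphocytes; technique: cytometric PE anti-B7-1 and Alexa647 anti-CD8 signals after 1% paraformaldehyde fixation; also added: QL9-charged Drosophila Ld/ICAM-1/B7-1 vesicles; control set: naked versus QL9-loaded vesicles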
CHT act confirm – human CHT activation, confirmatory screen; shares compounds with CHT PAM; activation, % at 10 µM; CHT-expressing cells, membrane potential dye fluorescence (FDSS); % of choline EC20–EC90 response window; HEK293 expressing CHT LV-AA mutant; choline added at its EC20; 91% of 2,500 active;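 active = primary screen active, with duplicate mean activation above negative control mean plus 3 SD, cut at about 11% in these data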
HEK293 MP dye – CHT activator counter-screen hit in parental HEK293 cells; 62% of 2,500 active; membrane potential dye fluorescence (FDSS); measured after EC20 choline addition; ratio readout change at 10 µM, hits read low; shares compounds with CHT PAM; AID 623908;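 active = duplicate-averaged ratio beyond 3 SD from buffer wells, up or down, though filed actives are nearly all decreases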
Each line names hits and unclear results; the compound was inactive in the other large screens (follow-up assays come after a bar, where shown).

FC(F)(F)COc1nc(OCC(F)(F)F)nc(N2CCN(c3ccccc3)CC2)n1	CHT PAM 7.1 | CHT act confirm 31 | HEK293 MP dye inactive
O=C(c1ccccc1-c1ccccc1)N1CCN(c2ccccn2)CC1	none (no result: T cell HTS) | CHT act confirm 38 | HEK293 MP dye inactive
CCOc1ccc(NC(=O)CCCNC(=O)Cn2cnc3sc(C)c(C)c3c2=O)cc1	none
COC(=O)CCC(=O)Nc1c(C)n(C)n(-c2ccccc2)c1=O	none
CCN(CC)CCNc1nc2c(c(=O)[nH]c(=O)n2C)n1CC(O)COc1ccc(Cl)cc1Cl (centres undefined)	CHT PAM 9.5 | CHT act confirm 53 | HEK293 MP dye -53
CC(C)CCCN1C(Nc2ccccc2)=NC[C@@H]1Cc1ccccc1	none
COc1ccc(CN(C)C(=O)CCN=C2NS(=O)(=O)c3ccccc32)c(OC)c1	none (no result: CHT PAM, CHT inh)
CCCc1c(CC)c(=N)c2ccccc2n1C	CHT PAM 7.5 | CHT act confirm 64 | HEK293 MP dye -58
ON1C(c2ccc(Cl)cc2Cl)N(O)[C@H]2CCCC[C@H]21 (some centres undefined)	none
COc1ccc(-c2[nH]ncc2CNCc2cc(C)n(C)n2)c(F)c1	CHT PAM 7.8 | CHT act confirm 45 | HEK293 MP dye -60
CC(OC(=O)CC(NC(=O)c1ccccc1Cl)c1ccccc1)C(=O)Nc1cccc(Cl)c1Cl (centres undefined)	none | CHT act confirm 31 | HEK293 MP dye inactive
COc1ccc(OC)c(C(c2nnnn2Cc2ccccc2)N2CCN(C3CCCCC3)CC2)c1 (centres undefined)	none | CHT act confirm 10 | HEK293 MP dye inactive
CC(C)(C)N1NC(=O)Nc2ccccc2C1=O	none
Cc1cc(NC(=O)c2cnn3cccnc23)no1	CHT PAM 7.7 | CHT act confirm 63 | HEK293 MP dye -54
Nc1ncc(CCN2CCOCC2)c(-c2ccc(F)cc2)n1	none
Cc1cccc(-c2nnc(NC(=O)c3ccco3)s2)c1	none
CCN(CC)S(=O)(=O)c1cc(C(=O)OCC(=O)Nc2cccc(S(=O)(=O)N(C)C)c2)ccc1F	CHT PAM 15 | CHT act confirm 22 | HEK293 MP dye inactive
COc1ccc(S(=O)(=O)N2CCOC2CNC(=O)C(=O)NCCN2CCOCC2)cc1C (centres undefined)	none
c1cncc(N=c2scc(-c3cccc4ccccc34)n2CCCn2ccnc2)c1	CHT PAM 8.2 | CHT act confirm inactive | HEK293 MP dye inactive
CCOC(=O)c1cnc2c(-c3ccccc3OC)c(C)nn2c1C	none
COc1ccc(C)cc1Nc1c2c(nc3ccccc13)CCC2	CHT PAM 6.8 | CHT act confirm 36 | HEK293 MP dye -27
CCOc1ncccc1C(=O)OCC(=O)N1CCC(C)CC1	none (no result: CHT PAM, CHT inh)
COc1cc(C(=O)N/N=C(\C)c2ccc3c(c2)OCO3)cc(OC)c1OC	none
Cc1cccc2sc(NNC(=O)c3cc(-c4cccs4)nc4ccccc34)nc12	none
COc1ccc(CNC(=O)[C@H](C)NC(=O)C2CCN(S(=O)(=O)c3ccccc3)CC2)cc1	none
O=C1Nc2ccc(Br)cc2C1=C1CCCCC1	none
O=C(/C=C/c1ccccc1F)c1cccc([N+](=O)[O-])c1	none
CN(CC(=O)Nc1ccc(Cl)c(Cl)c1)C(=O)CC1OC(=O)c2ccccc21 (centres undefined)	none
Cc1cc(/C=N/NC(N)=S)c(C)n1-c1ccc(Cl)c(Cl)c1	none
Fc1ccc(Cn2nnnc2C(c2cccs2)N2CCN(C3CCCCC3)CC2)cc1 (centres undefined)	none | CHT act confirm 40 | HEK293 MP dye -25
Cc1cc(C(=O)CN2C(=O)C(=O)N(C3CCCC3)C2=O)c(C)n1CCc1ccc(F)cc1	none (no result: CHT PAM, CHT inh)
COc1ccc(C[C@H]2CN3C(=NC[C@H]3Cc3ccccc3)N2CCNC(=O)CCC2CCCCC2)cc1	none (no result: VLA-4 inh, T cell HTS) | CHT act confirm 32 | HEK293 MP dye inactive
CCCc1cc(=O)oc2cc(OCC(=O)NCCCN3CCOCC3)ccc12	none | CHT act confirm 37 | HEK293 MP dye -35
O=S(=O)(/N=C(/Nc1ccccc1)c1ccccc1O)c1ccccc1	none
C[C@H](NC(=O)c1ccco1)C(=O)N1CCN(c2ccc(C(F)(F)F)cn2)CC1	none (no result: CHT PAM, CHT inh)
CCc1ccc(S(=O)(=O)NCc2cn3ccsc3n2)s1	none
